The chains are these.
B1: tRNA (parent)
chain: GUUCCGUUGGCGUAAUGGUAACGCGUCUCCCUCCUAAGGAGAAGACUGCGGGUUCGAGUCCCGUACGGAACG

This sample holds only a part of the variants without activity. A value given as a limit tells only on which side of the number the result lay.

The data set covers variants of B1. The data set is described as follows: yeast fitness relative to wild type (ratio to wild type); higher = fitter; tRNA-Arg(CCU), competitive growth, 37 C, YPD. The method in brief:
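Changes in genotype frequencies gave Darwinian fitness relative to wild type. Frequencies were read by 100-nucleotide paired-end sequencing of gene amplicons before and after pooled Saccharomyces cerevisiae strains, carrying tRNA-Arg(CCU) gene variants at the native locus, were competed in YPD at 37°C for 24 hours in six replicates. A genotype was kept only with ≥ 100 starting reads, and estimates < 0.5 were set to 0.5.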
Regarding GUUCCAUUGGCGUAAUGGUAACCCGUCUCCCUCCUAAGGAGAAGACUGCGGGUUCGAGUCCCGUACGAAACG [G6A G23C G68A], the yeast fitness is not above 0.5.

As for GUUCCAUUGGCGUAAUAGUAACGCGUUUCCGUCCUAAGGAGAAGACUGCGGGUUCGAGUCCCGUAGGGAACG [G6A G17A C27U C31G C66G], the yeast fitness is not above 0.5.

In the case of GUUCCAUUGGCGUAAUGAUAACGCGUCUCCCUCCUAAGGACAAGACUGCGGGUUCGAGUCCCGUACGGAACG [G6A G18A G41C], the yeast fitness is not above 0.5.

GUUCCAUUGGCGUAAUGGUAACAGGUCUCCCUCCUAAGGAGAAAACUGCGGGUUCGAGUCCCGUACGGAACG [G6A G23A C24G G44A]: the yeast fitness was not above 0.5.

As for GUUCCAUUGGCGUAAUGGUAACGCGUCUCCCUCCUAAAGAGAAGACUGCGGGUUCGAGUCCCGUACGGAACG [G6A G38A], the yeast fitness was 0.812.

GUUCCAUUGGCGUAAUGAUAACCCGACUCUCUCCAAAGGAGAGGACUGCGGGUUCGAGUCCCGUACGGAACG [G6A G18A G23C U26A C30U U35A A43G]: the yeast fitness was not above 0.5.

As to GUUCCAUUGGCAUAAUGGUAACGCGUUUCGCUCCUAAGGAGAAGACUGCGGGUUUGCGUCCCGUACGGAACG [G6A G12A C27U C30G C55U A57C], the yeast fitness is not above 0.5.

In the case of GUUCCAUUGGCAUAAUGGUAACGCGUCUCCCUCCUAAGGAGAAGACUGCGGGUUCGAGUCCCGUACGGAACG [G6A G12A], the yeast fitness came out at 0.764.

In the case of GUUCCAUUGGCGUAAUGCUAACGCGUCUCCCUCCUAAGGAGAAGACUGCGGGUUCGAGUCGCGUACGGAACG [G6A G18C C61G], the yeast fitness turned out to be 0.563.

As for GUUCCAUUGGCGUAAUCCUAACGCGUCUCCCUCCUAAGGAGAAGGCUGCGGGUUCGACUCCCGUAUGGAACG [G6A G17C G18C A45G G58C C66U], the yeast fitness was not above 0.5.

As for GUUCCAUUGGCGUAAUGGUAACCCGUCUCCCUCCUAUGGAGAAGACUGCGGGUUCGGGUCCCGUCCGGAUCG [G6A G23C A37U A57G A65C A70U], the yeast fitness was not above 0.5.

For GUUCCAUUGGCGUAAUGCUAACGCGUCUCGCUCAUACGGAGAAGACUGCGGGUUCGAGUCUCGUUCGGAACG [G6A G18C C30G C34A A37C C61U A65U], the yeast fitness was not above 0.5.

With GUUCCAUUGGCAUAAUGGUAACCCGUCUCCCUCCUAAGGAGAAGACUGGGGGGUCGGGUCCCGUACGGAACG [G6A G12A G23C C49G U53G A57G], the yeast fitness was not above 0.5.

With GUUCCAUUGGCGUAAUGCUACCGCGUCUCCCUACUAAGGAGAAGACUGCGGGUUCAAGUCCCGUACGGAACG [G6A G18C A21C C33A G56A], the yeast fitness is not above 0.5.

Regarding GUUCCAUUGGCGUAAUCGCAACGCGUCUACCUCCUAAGGAGAAGACUGCGGGUUCGAGUCCCGUACGGAGCG [G6A G17C U19C C29A A70G], the yeast fitness is not above 0.5.

On to GUUCCAUUGGCGUAAUGGUAACCCGUCUGCCUCCUAAGGAGAUGACUGCAGGUUCGAGUCCCGUCCGGAACG [G6A G23C C29G A43U G50A A65C], for which the yeast fitness was not above 0.5.

Consider GUUCCAUUGGCAUAAUGGUAACGCGUCUCCCUCUUAAGGAAAAGACUGCGGGUUCGAGUCCCGUACGGAACG [G6A G12A C34U G41A], for which the yeast fitness is 0.556.

As to GUUCCAUUGGCGUAAUAGUAACGGGUGUCCCUCCUAAGGAGAAGACUGCGGGUUCGAGUCCCGUACAGAACG [G6A G17A C24G C27G G67A], the yeast fitness is not above 0.5.

Consider GUUCCAUUGGCCUAAUGGUAACGCGUCUCCCUCCUCAGGAGAAGACUGCGGGUUCGAGUCCCGUACGGAACG [G6A G12C A36C], for which the yeast fitness was not above 0.5.

Consider GUUCCAUUGGCAUAAUGGUAGCGCGUCUCCCUCCUAAGGAGAAGAAUGCGGGUUCGAGUCCCGUACGGAACG [G6A G12A A21G C46A], for which the yeast fitness is 0.636.

Take GUUCCAUUGGCGUAAUGGUAACGCGUCUCCCUCCUAAAGAGAAGACAGCGGGUUCGAGUGCCGUACGGAACG [G6A G38A U47A C60G]: the yeast fitness is not above 0.5.

In the case of GUUCCAUUGGCGUAAUAGUAACGCGUUUCCCUACUACGGAGAAGACUGCGGGUUCGAGUCCCGUACGGAACG [G6A G17A C27U C33A A37C], the yeast fitness is not above 0.5.

As for GUUCCAUUGCCGUAAUGGUAACGCGUCUCACCCCUAAGGAGAAGACUGCGGGUUCGAGUCCCGUACGGUACG [G6A G10C C30A U32C A69U], the yeast fitness is 0.586.

GUUCCAUUGGCGUAAUGGUAACGCGUCUCCCUCCUAAAGAGAAGACUGCGGGUUCGAGUCACGUACGGAACG [G6A G38A C61A]: the yeast fitness is not above 0.5.

Turning to GUUCCAUUGGCGUAAUGGUAACCCGUCUCCCUCCUAUGGAGAAGACUGCGGGUUCGGGUCCCGUCCGGAACG [G6A G23C A37U A57G A65C], the yeast fitness is not above 0.5.

Regarding GUUCCAUUGGCGUAAUAGUAACGCGUCUCCCUCCUAAGGAGAAGACUGCGGGUUCGAGUCCCGUACGGUACG [G6A G17A A69U], the yeast fitness is 0.551.

Regarding GUUCCAUUGGCCUAAUGCUAACGCGUCUCCCUCCUAAGGAAAGGACUACGGGUUCGAGUCCCGUACGGAACG [G6A G12C G18C G41A A43G G48A], the yeast fitness was not above 0.5.

As to GUUCCAUUGGCAUAACGGUAACGCGUCUCCCUCCUAAGGAGAAGACUGCGGGUUCGAGUCCCGUACGGAACG [G6A G12A U16C], the yeast fitness came out at 0.537.

Turning to GUUCCAUUGGCGUAAUGGUAACGCCUCUCCCUCUUAAGGAGAAGAAUGCGGGUUCGAGUCCCGUACGGAACG [G6A G25C C34U C46A], the yeast fitness is not above 0.5.

GUUCCAUUGGCGUAAUCCUAACGCGUCUCCCUCCUAAGGAGAAGGCUGCGGGUUCGAAUCCCGUACGGAACG [G6A G17C G18C A45G G58A]: the yeast fitness is not above 0.5.

For GUUCCAUUGGCAUAAUGGUAACGCGUCUCCCUCCUAAGGAGAAGACUGCGGGUUCGAGUCCCGUACGGAUCG [G6A G12A A70U], the yeast fitness worked out at 0.656.

Turning to GUUCCAUUGGCGUAAUGGUAACACGUUUCCCUCCUAAGGAGAAGACUGCGGGUUCGAGUGCCGUACAGAACG [G6A G23A C27U C60G G67A], the yeast fitness was not above 0.5.

As for GUUCCAUUGGCGUAAUGCUAACGCGUCUCGCUCAUACGGAGAAGACUGCGGGUUCGAGUCCCGUUCGGAACG [G6A G18C C30G C34A A37C A65U], the yeast fitness was found to be 0.584.

Take GUUCCAUUGGCAUAAUGGUAAUGCGUCUCCCUCCUAAGGAGCAGACUGCGGGUUCGAGUCCCGUACGGAACG [G6A G12A C22U A42C]: the yeast fitness was not above 0.5.

Regarding GUUCCAUUGGCAUAAUGGUAACGCGUGUCCCUCCUAAGGAGAAGACUGCGGGUUCGAGUCCCGUACGCAUCG [G6A G12A C27G G68C A70U], the yeast fitness stood at 0.549.

In the case of GUUCCAUUGGCCUAAUGGUAACGCGUAUCCCUCCUAGGGAGAAGACUGUGGGUUCGAGUCCCGUACGGAACG [G6A G12C C27A A37G C49U], the yeast fitness was not above 0.5.

On to GUUCCAUUGGCGUAAUGGUAACCCGUCUCCCUCCUAAGGACAAGACUGUGGGUUCGAGUCCCGUACGGAACG [G6A G23C G41C C49U], for which the yeast fitness was not above 0.5.

For the variant GUUCCAUUGGCGUAAUAGGAACGCGUCUCCCUCCUAAGGAGAAGACUGCGGGUUCGAGUCCCGUACGGUACG [G6A G17A U19G A69U], the yeast fitness amounted to 0.595.

For the origin of these results see the RNAGym collection of RNA variant scans (doi:10.1126/science.aae0568).
